According to ChEMBL document CHEMBL1127677, “The novel Ins(1,4,5)P3 analogue 3-amino-3-deoxy-Ins(1,4,5)P3: a pH-dependent Ins(1,4,5)P3 receptor partial agonist in SH-SY5Y neuroblastoma cells” (J Med Chem, 1994):

Experiments:
[1] = target: T1, Type 1 InsP3 receptor isoform S2 (Sus scrofa, UniProt P79248); experiment: Binding affinity against IP3 receptor in pig cerebellar membranes at a pH of 6.8 using [3H]Ins(1,4,5)P3 as the radioligand.; format: cell membranes, Cerebellum, Membrane
How it was run: (§1)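 [3H]Ins(1,4,5)P3 displacement using pig cerebellar P2 membranes, assayed at pH 6.8. Buffer: 25 mM Tris/maleate, 5 mM NaHCO3, 1 mM EDTA, 0.25 mM DTT. Increasing ligand concentrations were incubated with 1.5 nM radioligand and about 70 μg membrane protein for 30 min at 4 °C. Bound ligand was separated by centrifugation. Nonspecific binding was taken with 10 μM Ins(1,4,5)P3. IC50 from curve fitting, mean ± sem, n = 3.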

[2] = target: T1, Type 1 InsP3 receptor isoform S2; experiment: Binding affinity against IP3 receptor in pig cerebellar membranes at a pH of 7.6 using [3H]Ins(1,4,5)P3 as the radioligand.; format: cell membranes, Cerebellum, Membrane
How it was run: as §1, with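 “7.6.” for “6.8.”, “50” for “70”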

[3] = Calcium mobilization in saponin permeabilised SH-SY5Y neuroblastoma cells at a pH of 7.2; format: functional, cell-based; settings: Homo sapiens
How it was run: (§2)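 SH-SY5Y cells were preloaded with 45Ca2+ and permeabilized with saponin. Release from Ins(1,4,5)P3-sensitive stores was measured in cytosolic-like buffer at pH 6.8, 7.2 or 7.6, at 20–22 °C. Release was normalized to 100% using 30 μM Ins(1,4,5)P3 as an internal standard in each experiment. EC50 from curve fitting, mean ± sem, n = 4.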

[4] = Calcium mobilization in saponin permeabilised SH-SY5Y neuroblastoma cells at a pH of 7.6; format: functional, cell-based; settings: Homo sapiens; how it was run: as §2
[5] = Calcium mobilization in saponin permeabilised SH-SY5Y neuroblastoma cells at a pH of 6.8; format: functional, cell-based; settings: Homo sapiens; how it was run: as §2

T1 sequence (P79248 whole entry, canonical isoform): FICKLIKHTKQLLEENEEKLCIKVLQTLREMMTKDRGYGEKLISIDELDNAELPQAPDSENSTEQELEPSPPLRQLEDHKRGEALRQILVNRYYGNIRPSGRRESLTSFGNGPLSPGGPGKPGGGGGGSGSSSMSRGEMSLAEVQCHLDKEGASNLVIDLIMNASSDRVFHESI

OC1C(O)C(OP(O)(O)=S)C(OP(O)(O)=S)C(O)C1OP(O)(O)=S (stereo unspecified)
IC50 [1]: 0.078 µM | IC50 [2]: 0.061 µM | EC50 [3]: 0.052 µM | EC50 [4]: 0.107 µM | EC50 [5]: 0.255 µM

NC1C(O)C(OP(=O)(O)O)C(O)C(OP(=O)(O)O)C1OP(=O)(O)O (stereo unspecified)
IC50 [1]: 9.11 µM | IC50 [2]: 5.65 µM | EC50 [3]: 1.07 µM | EC50 [4]: 1.49 µM | EC50 [5]: 3.68 µM

OC1C(OP(O)(O)=S)C(O)C(OP(O)(O)=S)C(OP(O)(O)=S)C1OP(O)(O)=S (stereo unspecified)
EC50 [5]: 5.32 µM
